Article PMC6702078 (Biochemical pharmacology, 2019)

Experiments:
[1] = tested on: androgen-dependent LNCaP PC cells; assay: Cell viability; format: cell-based, human; conditions: for IC20 / IC50 / IC70 / IC90: Homo sapiens, 96 h; for IC20: read-out: ED20; for IC50: read-out: ED50; for IC70: read-out: ED70; for IC90: read-out: ED90; for effect on viability: escalating concentrations, 96 hours (Fig.5C)
[2] = tested on: castration-resistant PC-3 PC cells; assay: Cell viability; format: cell-based, human; conditions: for IC20 / IC50 / IC70 / IC90: Homo sapiens, 96 h; for IC20: read-out: ED20; for IC50: read-out: ED50; for IC70: read-out: ED70; for IC90: read-out: ED90; for effect on viability: PC-3, escalating concentrations, 96 hours (Fig.5D)
[3] = tested on: castration-resistant DU-145 PC cells; assay: Cell viability; format: cell-based, human; conditions: for ED20 / ED50 / ED70 / ED90: DU-145, 96 hours, CellTiter Blue; for effect on viability: DU-145, escalating concentrations, 96 hours (Fig.5E)
[4] = Kinetic aqueous solubility in PBS; format: physicochemical; conditions: phosphate buffered saline, pH 7.4, aqueous buffer, kinetic from dmso stock
[5] = Mouse liver microsome stability; format: in vitro ADME; conditions: male, CD-1, mouse, liver microsomes, pH 7.4
[6] = Human liver microsome stability; format: in vitro ADME; conditions: both, liver microsomes, pH 7.4
[7] = Mouse plasma stability; format: in vitro ADME; conditions: for half-life at 1 μM: male, C57BL/6, mouse, pH 7.4
[8] = biological target: hCYP3A4 (Homo sapiens, UniProt P08684); assay: Cytochrome P450 inhibition CYP3A4; format: in vitro ADME
hCYP3A4, sequence (P08684 whole entry): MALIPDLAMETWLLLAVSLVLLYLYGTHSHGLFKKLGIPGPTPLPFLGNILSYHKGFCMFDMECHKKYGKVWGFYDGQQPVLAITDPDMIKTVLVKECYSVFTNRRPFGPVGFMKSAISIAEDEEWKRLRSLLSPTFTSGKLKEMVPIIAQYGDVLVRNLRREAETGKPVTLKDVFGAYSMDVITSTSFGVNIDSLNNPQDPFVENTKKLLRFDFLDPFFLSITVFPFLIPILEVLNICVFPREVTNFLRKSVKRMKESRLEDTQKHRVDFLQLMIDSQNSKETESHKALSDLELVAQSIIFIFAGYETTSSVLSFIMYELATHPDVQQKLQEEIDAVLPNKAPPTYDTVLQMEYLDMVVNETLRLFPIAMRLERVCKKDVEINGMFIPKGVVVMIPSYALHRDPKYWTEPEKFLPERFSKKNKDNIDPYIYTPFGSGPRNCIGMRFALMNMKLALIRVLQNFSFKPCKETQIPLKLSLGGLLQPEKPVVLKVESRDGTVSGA

[9] = biological target: hCYP2D6 (Homo sapiens, UniProt P10635); assay: Cytochrome P450 inhibition CYP2D6; format: in vitro ADME
hCYP2D6, sequence (P10635 whole entry): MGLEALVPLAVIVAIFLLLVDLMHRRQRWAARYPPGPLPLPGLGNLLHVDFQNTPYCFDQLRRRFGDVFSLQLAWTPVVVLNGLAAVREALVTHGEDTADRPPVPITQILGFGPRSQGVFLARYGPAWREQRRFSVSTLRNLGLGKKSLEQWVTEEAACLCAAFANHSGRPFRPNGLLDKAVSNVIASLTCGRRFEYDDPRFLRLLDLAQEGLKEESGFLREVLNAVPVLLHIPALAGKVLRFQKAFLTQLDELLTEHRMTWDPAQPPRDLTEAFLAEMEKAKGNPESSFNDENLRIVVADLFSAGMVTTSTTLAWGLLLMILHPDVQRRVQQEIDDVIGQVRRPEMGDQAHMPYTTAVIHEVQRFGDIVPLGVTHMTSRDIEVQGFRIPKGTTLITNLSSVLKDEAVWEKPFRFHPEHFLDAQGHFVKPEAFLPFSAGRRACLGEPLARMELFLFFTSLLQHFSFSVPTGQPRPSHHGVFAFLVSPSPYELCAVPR

[10] = biological target: hCYP2C9 (Homo sapiens, UniProt P11712); assay: Cytochrome P450 inhibition CYP2C9; format: in vitro ADME
hCYP2C9, sequence (P11712 whole entry): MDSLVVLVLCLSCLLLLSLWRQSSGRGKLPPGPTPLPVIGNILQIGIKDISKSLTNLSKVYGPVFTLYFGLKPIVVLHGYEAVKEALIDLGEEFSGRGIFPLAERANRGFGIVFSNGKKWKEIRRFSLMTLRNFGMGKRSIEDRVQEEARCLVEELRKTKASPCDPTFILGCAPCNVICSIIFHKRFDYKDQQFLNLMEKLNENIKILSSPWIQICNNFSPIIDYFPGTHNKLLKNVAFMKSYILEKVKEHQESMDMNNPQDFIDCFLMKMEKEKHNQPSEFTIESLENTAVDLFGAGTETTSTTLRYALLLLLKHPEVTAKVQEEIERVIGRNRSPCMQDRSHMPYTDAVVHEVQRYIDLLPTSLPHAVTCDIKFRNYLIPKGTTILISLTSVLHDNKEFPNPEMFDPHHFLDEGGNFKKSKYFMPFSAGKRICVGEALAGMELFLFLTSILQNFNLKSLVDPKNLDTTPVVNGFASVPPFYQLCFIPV

[11] = tested on: AR transcriptional activity; assay: AR luciferase reporter assay in LNCaP with R1881; format: cell-based, human; conditions: R1881 2.5nM, 8 hrs
[12] = tested on: PARP1 enzymatic activity in PC cells; assay: PARP-1 inhibitory assay in human cell culture; format: cell-based
Summary of the method: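 Graded doses of test compound were added in complete medium for 24 or 48 h. Cells were lysed in SDS sample buffer at 1 × 10^7 cells/ml and boiled 5 min. Poly(ADP-ribose) was assessed by SDS-PAGE and Western blot with mouse anti-pADPr (1:500).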

[13] = biological target: PARP-1 (Homo sapiens, UniProt P09874); assay: PARP-1 activity assay in cell free system; format: biochemical; conditions: inhibitors at 10μM; pADPr Western blot and colorimetric assay (Fig.4C-D)
PARP-1, sequence (P09874 whole entry): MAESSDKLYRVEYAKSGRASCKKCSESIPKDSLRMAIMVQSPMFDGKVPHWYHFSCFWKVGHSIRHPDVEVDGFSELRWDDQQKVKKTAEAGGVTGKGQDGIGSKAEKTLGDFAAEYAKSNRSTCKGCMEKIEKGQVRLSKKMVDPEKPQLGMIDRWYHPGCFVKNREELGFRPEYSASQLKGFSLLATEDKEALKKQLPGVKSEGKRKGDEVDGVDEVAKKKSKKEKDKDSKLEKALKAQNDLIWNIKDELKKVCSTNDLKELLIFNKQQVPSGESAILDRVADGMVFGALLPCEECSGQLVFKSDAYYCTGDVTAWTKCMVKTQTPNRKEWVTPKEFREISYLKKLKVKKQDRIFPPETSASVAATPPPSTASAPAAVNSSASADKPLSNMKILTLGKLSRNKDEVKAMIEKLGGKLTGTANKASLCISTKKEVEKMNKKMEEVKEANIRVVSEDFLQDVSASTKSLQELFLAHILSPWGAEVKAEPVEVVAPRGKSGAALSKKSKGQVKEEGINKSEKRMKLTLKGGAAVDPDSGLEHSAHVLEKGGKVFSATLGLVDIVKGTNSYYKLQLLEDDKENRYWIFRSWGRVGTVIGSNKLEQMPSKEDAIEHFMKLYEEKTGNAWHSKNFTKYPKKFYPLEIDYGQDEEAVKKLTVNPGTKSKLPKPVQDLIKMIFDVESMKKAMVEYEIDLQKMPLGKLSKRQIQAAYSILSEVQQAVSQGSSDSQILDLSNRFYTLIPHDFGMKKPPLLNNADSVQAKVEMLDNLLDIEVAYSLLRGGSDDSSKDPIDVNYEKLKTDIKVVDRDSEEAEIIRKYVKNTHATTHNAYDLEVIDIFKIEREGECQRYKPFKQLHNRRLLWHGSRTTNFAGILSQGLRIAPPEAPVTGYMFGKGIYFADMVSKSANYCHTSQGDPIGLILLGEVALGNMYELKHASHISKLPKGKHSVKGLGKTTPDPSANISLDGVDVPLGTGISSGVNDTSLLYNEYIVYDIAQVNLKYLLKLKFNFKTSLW
Summary of the method: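 Commercial PARP-1 enzyme was activated by either H4 histone or endonuclease-digested plasmid DNA, with NAD and inhibitor or water, in PARP-1 reaction buffer (Tris pH 8.0, MgCl2, Triton X-100). Reactions ran 30 min at room temperature. pADPr was detected by SDS-PAGE and anti-pADPr Western blot, relative to DMSO-treated mixtures. Inhibitors were tested at 10 μM.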

[14] = tested on: PSA expression; assay: PSA expression by Western blot in LNCaP expressing AR-V7; format: cell-based, human; conditions: LNCaP stably expressing AR-V7, 10μM, 24 hrs
Summary of the method: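 Cells were lysed in 1x SDS sample buffer (1 × 10^7 cells/ml) and boiled 5 min. PSA and AR levels were assessed by SDS-PAGE and Western blot.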

[15] = tested on: LNCaP expressing both wild-type and constitutively active AR splice variant AR-V7; assay: Cell viability; format: cell-based, human; conditions: LNCaP AR-V7, 96 hours, CellTiter Blue, XLfit
[16] = tested on: AR transcriptional activity; assay: AR luciferase reporter assay in LNCaP expressing AR-V7; format: cell-based, human; conditions: LNCaP stably expressing AR-V7, luciferase, 8 hrs

| Structure (SMILES) | IC50 [1] [µM] | IC90 [1] [µM] | IC50 [2] [µM] | IC90 [2] [µM] | solubility at 90 min [4] [µM] | remaining at 1 h, 1 μM [5] [%] | half-life at 1 μM [6] [min] | microsomal CLint at 1 μM [6] [µL/min/mg] | remaining at 1 h, 1 μM [6] [%] | half-life at 1 μM ([7]; mouse plasma) [min] | IC50 [8] [µM] | effect on R1881-mediated AR transcriptional activity [11] | IC20 [1] [µM] | IC70 [1] [µM] | IC20 [2] [µM] | IC70 [2] [µM] | ED20 [3] [µM] | ED50 [3] [µM] | ED70 [3] [µM] | ED90 [3] [µM] | other results |
| --- | --- | --- | --- | --- | --- | --- | --- | --- | --- | --- | --- | --- | --- | --- | --- | --- | --- | --- | --- | --- | --- |
| O=C(CN1CCC1)OC1CCCCCCCCCCC1 [MC-270008, Cyclododecyl 2-(azetidin-1-yl)acetate] | – | – | – | – | – | – | – | – | – | – | – | – | – | – | – | – | – | – | – | – | PARP-1 inhibitory activity in cell free system [13]: diminished capacity to inhibit PARP-1; effect on the PARP1 enzymatic activity in PC cells [12]: insignificant effect |
| CCN(CC)CCOC(=O)c1ccc(N)cc1 [procaine, reference compound] | – | – | – | – | – | – | – | – | – | – | – | – | – | – | – | – | – | – | – | – | stable in PBS ([7]; PBS pH 7.4, 1 μM, 60 min, 37°C, typical value): 100%; degraded in plasma ([7]; mouse plasma, 1 μM, 60 min, 37°C, typical value): > 95% |
| CNC(=O)c1ccc(N2C(=S)N(c3ccc(C#N)c(C(F)(F)F)c3)C(=O)C2(C)C)cc1F [Enzalutamide] | – | – | – | – | – | – | – | – | – | – | – | – | – | – | – | – | – | – | – | – | effect on PSA expression [14]: negligible inhibitory effect |
| CNCc1ccc(-c2[nH]c3cc(F)cc4c3c2CCNC4=O)cc1 [Rucaparib, reference compound] | 26.7 | 155 | 7 | 157 | – | – | – | – | – | – | – | only weak inhibitory effects | – | 52.6 | 1 | 23.2 | 0.9 | 5.0 | 14.8 | 82.7 | – |
| C[C@]1(c2nc3c(C(N)=O)cccc3[nH]2)CCCN1 [Veliparib, reference compound] | 55.6 | 768 | 70.5 | 1630 | – | – | – | – | – | – | – | only weak inhibitory effects | 10.6 | 153 | 9.7 | 237 | 6.7 | 36.7 | 104.0 | 547.2 | – |
| O=C(c1cc(Cc2n[nH]c(=O)c3ccccc23)ccc1F)N1CCN(C(=O)C2CC2)CC1 [Olaparib, reference compound] | 20.4 | 4450 | 9.3 | 384 | – | – | – | – | – | – | – | only weak inhibitory effects | 0.7 | 163 | 0.9 | 39 | 1.2 | 7.4 | 22.0 | 125.8 | ED20 [15]: 7.3 µM; ED50 [15]: 61.9 µM; ED70 [15]: 228.7 µM; ED90 [15]: 1835 µM; effect on AR transcriptional activity [16]: negligible inhibitory effect; effect on PSA expression [14]: negligible inhibitory effect |

Continued, in another order:

| IC50 [1] [µM] | IC90 [1] [µM] | IC50 [2] [µM] | IC90 [2] [µM] | solubility at 90 min [4] [µM] | remaining at 1 h, 1 μM [5] [%] | half-life at 1 μM [6] [min] | microsomal CLint at 1 μM [6] [µL/min/mg] | remaining at 1 h, 1 μM [6] [%] | half-life at 1 μM ([7]; mouse plasma) [min] | IC50 [8] [µM] | effect on R1881-mediated AR transcriptional activity [11] | Structure (SMILES) | IC20 [1] [µM] | IC70 [1] [µM] | IC20 [2] [µM] | IC70 [2] [µM] | ED20 [3] [µM] | ED50 [3] [µM] | ED70 [3] [µM] | ED90 [3] [µM] | other results |
| --- | --- | --- | --- | --- | --- | --- | --- | --- | --- | --- | --- | --- | --- | --- | --- | --- | --- | --- | --- | --- | --- |
| 3 | 19.4 | 22.4 | 85 | 125 | 98 | 1.9 | 721 | 92 | 57.2 | 2.98 | – | C[N+]1(CC(=O)OC2CCCCCCCCCCC2)CCCC1.[I-] [MC-270016, 1-(2-(Cyclododecyloxy)-2-oxoethyl)-1-methylpyrrolidin-1-ium iodide] | 0.9 | 6.1 | 9.6 | 37.4 | 13.3 | 38.6 | 73.9 | 208.1 | IC50 [9]: 8.54 µM; IC50 [10]: > 10 µM |
| – | – | – | – | – | – | – | – | – | – | – | only weak inhibitory effects | Cl.O=C(CN1CCCCC1)OC1CCCCCCCCCCC1 [FC-7218, Cyclododecyl 2-(piperidin-1-yl)acetate hydrochloride] | – | – | – | – | – | – | – | – | effect on viability [1]: no significant effect; effect on viability [2]: no significant effect; effect on viability [3]: no significant effect; effect on the PARP1 enzymatic activity in PC cells [12]: insignificant effect |
| 15.2 | 84.2 | 36.8 | 310 | 191 | 101 | 1.6 | 850 | 100 | > 240 | 1.93 | only weak inhibitory effects | C[N+]1(CC(=O)NC2CCCCCCCCCCC2)CCCCC1.[I-] [FC-7220, 1-[(Cyclododecylcarbamoyl)methyl]-1-methylpiperidin-1-ium iodide] | 5.1 | 29.4 | 9.6 | 83.7 | 10.0 | 37.2 | 82.7 | 296.1 | IC50 [9]: 2.37 µM; IC50 [10]: > 10 µM; PARP-1 inhibitory activity in cell free system [13]: reduced anti-PARP-1 activity |
| – | – | – | – | – | – | – | – | – | – | – | only weak inhibitory effects | Cl.O=C(CN1CCCCC1)NC1CCCCCCCCCCC1 [FC-7219, N-cyclododecyl-2-(piperidin-1-yl)acetamide hydrochloride] | – | – | – | – | – | – | – | – | effect on viability [1]: no significant effect; effect on viability [2]: no significant effect; effect on viability [3]: no significant effect; effect on the PARP1 enzymatic activity in PC cells [12]: insignificant effect |
| 11.2 | 52.1 | 60.6 | 3270 | 110 | 88 | 1.3 | 1070 | 85 | 118 | 3.92 | – | C[N+]1(CC(=O)OC2CCCCCCCCCCC2)CCSCC1.[I-] [MC-270021, 4-(2-(Cyclododecyloxy)-2-oxoethyl)-4-methylthiomorpholin-4-ium iodide] | 4.2 | 20.3 | 4.9 | 282 | – | – | – | – | IC50 [9]: 9.25 µM; IC50 [10]: > 10 µM |
| 3.1 | 12.2 | 14.6 | 48.1 | 95.2 | 84 | 1.2 | 1150 | 92 | 19.6 | 4.67 | – | CC1(C)CC[N+](C)(CC(=O)OC2CCCCCCCCCCC2)CC1.[I-] [MC-270019, 1-(2-(Cyclododecyloxy)-2-oxoethyl)-1,4,4-trimethylpiperidin-1-ium iodide] | 1.3 | 5.2 | 6.9 | 23.1 | 10.9 | 24.6 | 40.4 | 89.1 | IC50 [9]: 9.93 µM; IC50 [10]: > 10 µM |
| 2.3 | 10.1 | 17.5 | 40.8 | 140 | 87 | 1.2 | 1200 | 95 | 35.9 | 1.7 | – | C[N+]1(CC(=O)OC2CCCCCCCCCCC2)CCCCCC1.[I-] [MC-270017, 1-(2-(Cyclododecyloxy)-2-oxoethyl)-1-methylazepan-1 ium iodide] | 0.9 | 4.1 | 10.2 | 24.2 | 10.6 | 20.9 | 31.6 | 61.1 | IC50 [9]: 4.4 µM; IC50 [10]: > 10 µM |
